High-throughput results deposited in PubChem by several laboratories.
The entries come from a sample that favours hits as a whole.
L major viab = Leishmania major promastigote growth inhibition, primary screen. inhibition, % at 10 µM. Leishmania major promastigotes, resazurin fluorescence viability. 200,000 compounds, 9% hits;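 further: promastigotes grown with compound for 44 hours at 28 °C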
Diaph inh CS = diaphorase inhibitors and chemical oxidizers, primary screen, counter-screen for diaphorase-coupled primary assays, biochemical, uHTS, resorufin fluorescence. diaphorase resazurin-to-resorufin fluorescence, NADH, 16 min; bacterial (C. kluyveri) enzyme, not human. inhibition, % at 20 µM. 190,000 compounds, 0.69% hits;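 active means primary screen inhibition at 20 µM above a set limit, cut at about 50% in these data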
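Test system: diaphorase enzyme from Clostridium kluyveri; amount: diaphorase at 0.14 U/mL in enzyme working solution; detection: fluorescence of resorufin formed from resazurin, Ex 544/Em 590 nm; times: reaction incubation of 16 min at room temperature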
Redox H2O2 prof = compounds producing H2O2 with reducing agent – biochemical, NIH compound library profiling, artefact control for MLSCN library redox annotation, primary screen. 200,000 compounds, 0.03% hits. DTT-dependent redox cycling H2O2, phenol red/HRP absorbance; 100% = 100 µM peroxide control, 0% = buffer. activation, % at 10 µM. AID 878, 2007;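 active means activation of at least 50% relative to the plate's high and low controls in the primary single-dose screen; inactive means activation below 50%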;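 further: compound incubated with DTT at 0.8 mM final as the reducing agent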
Diaphorase act = compounds boosting diaphorase resazurin reduction – biochemical, uHTS, resorufin fluorescence, counter-screen for diaphorase-coupled primary assays, primary screen; Diaphorase/resazurin coupled assay, 16 min; active compounds read high; 1 = vehicle wells, 0 = NADH-free wells; activation factor at 20 µM; 190,000 compounds, 0.005% hits;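 active means diaphorase activity raised at least twofold by the compound at 20 µM; inactive means activation factor below 2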
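Assay system: Purified diaphorase enzyme from Clostridium kluyveri | Amount: Enzyme 0.07 U/mL final | Dosing: Compound 20 µM once, DMSO 1% | Timing: 16 min reaction at room temperature | Detection: Fluorescence, excitation 544 nm and emission 590 nm | Evaluation: Higher resorufin formation from activation or reduction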
PfGluPho inh = PfG6PD enzyme inhibitors, primary screen, biochemical, fluorescence intensity, uHTS | PfGluPho enzyme, NADPH resazurin-diaphorase fluorescence | inhibition, % at 20 µM | 350,000 compounds, 0.78% hits;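 active means inhibition reaching at least a set limit at 20 µM in the primary screen, cut at about 59% in these data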
G6PDH CS = L. mesenteroides G6PDH inhibitors, counter-screen for G6PDH-coupled screening assays, biochemical, Leuconostoc mesenteroides enzyme; glucose-6-phosphate dehydrogenase [Leuconostoc mesenteroides]; Purified L. mesenteroides G6PDH, diaphorase/resazurin coupled fluorescence, 45 min; inhibition, % at 5 µM; 200,000 compounds, 0.12% hits; AID 1020, 2008
Large screens that a line does not name were inactive. Unless noted, no stated cut-off is given here; in the data, active means inhibition above about 50%; inactive means the rest.

Cn1ccnc1/C(=N\NC(=O)c1ccccc1)c1cccc([N+](=O)[O-])c1	none
COc1ccc(-n2c(SCC(=O)NCC3CCCO3)nc3ccccc3c2=O)cc1Cl (stereo not given)	none (no result: L major viab, Diaph inh CS, Redox H2O2 prof, Diaphorase act, G6PDH CS)
O=C(CC1C(=O)NCCN1Cc1c(F)cccc1Cl)NC1CCCC1 (stereo not given)	none
CCOc1ccc2c(c1)OC(c1ccc(C)cc1)(C(F)(F)F)NC2=O (stereo not given)	L major viab 100
Cc1ccccc1/C=C\c1nc2ccccc2c(=O)n1Cc1ccccc1	L major viab 99
COc1ccc(CN2CCCC(C(=O)c3ccc(SC)cc3)C2)cc1Cn1cccn1 (stereo not given)	L major viab 90.4
COc1cccc(N2CCN(CC(=O)NC(=O)NC3CCCCC3)CC2)c1	none (no result: L major viab, Diaph inh CS, Redox H2O2 prof, Diaphorase act, G6PDH CS)
N#C/C(=C/c1cn(-c2ccccc2)nc1-c1cccc(OCc2ccccc2)c1)C(=O)NCCCn1ccnc1	L major viab 100
Cc1ccc(C)c(NS(=O)(=O)c2c(C)ccc3nsnc23)c1	none
COc1cccc(CSc2nc3ccccc3cc2C=O)c1	L major viab 97
CC(C)c1ccc(/C=N/NC(=O)c2nnn(-c3nonc3N)c2CSC2=NCCS2)cc1	L major viab 97
CCCc1cc2c(cc1NC(=O)c1ccc(C)cc1)OCO2	none
O=C(NCCCN1CCOCC1)C(C(=O)NCCCN1CCOCC1)c1ncc(C(F)(F)F)cc1Cl	none
COc1ccc(NC(=O)CSc2ccccc2)c([N+](=O)[O-])c1	none
CCN(C(=O)CSc1nnc(Nc2ccccc2)s1)C1CCS(=O)(=O)C1 (stereo not given)	L major viab 57.7
Cc1ccc(C(=O)CC2C(=O)N(c3ccccc3)C(=S)N2c2ccccc2)cc1 (stereo not given)	L major viab 59
CN(C)CC(O)COc1ccc(-c2ccc(C#N)cc2)cc1 (stereo not given)	L major viab 98.0 (no result: PfGluPho inh)
O=C(NCC1CCCN(Cc2ccc3nonc3c2)C1)c1ccc(F)cc1 (stereo not given)	L major viab 90
CCOP(=O)(OCC)c1nc(/C=C/c2ccccc2)oc1NCc1ccc(OC)cc1	Diaph inh CS 52
CC1(C)NC(=O)N(CC(=O)OCC(=O)Nc2cc(S(=O)(=O)N3CCCCC3)ccc2Cl)C1=O	L major viab 70
O=S(=O)(c1ccc(F)c(F)c1)N1CCN(Cc2ccc3c(c2)OCO3)CC1	L major viab 78.0
CCn1nnnc1SCC(=O)Nc1nnc(C(C)C)s1	none
CCOC(=O)c1cc(-c2ccc(OC)cc2)n(CCC(=O)NC2CCN(Cc3ccccc3)CC2)c1C	L major viab 84
CCN(c1ccc(NC(=O)CSCc2c(C)noc2C)cc1)C(C)C	none (no result: L major viab, Diaph inh CS, Redox H2O2 prof, Diaphorase act, G6PDH CS)
Cc1cc(OCC(=O)NNC(=O)c2cccs2)ccc1Br	none (no result: L major viab, Diaph inh CS, Redox H2O2 prof, Diaphorase act, G6PDH CS)
Cc1ccc(Nc2c(-c3ccccn3)nc3ccc(C)cn23)cc1	L major viab 101
COC(=O)[C@@]1(Cc2ccc(F)cc2)[C@H]2c3cc(C(=O)N4CCCC4)n(Cc4ccc(C(F)(F)F)nc4)c3C[C@H]2CN1C(=O)c1ccccc1	L major viab 87.3
Cc1ccc(-c2cc(C(=O)NCc3ccc4c(c3)OCO4)[nH]n2)c(O)c1C	L major viab 54
CCOC(=O)c1c(NC(=O)CSc2nncs2)sc(C)c1-c1ccccc1	L major viab 75.5 (no result: Redox H2O2 prof)
COC(=O)C1=C(C(=O)OC)C(c2cc(Cl)ccc2O)c2sc(=O)[nH]c2S1 (stereo not given)	none
O=C(Nc1nc(-c2ccc3ccccc3c2)cs1)C1CCN(S(=O)(=O)c2cccs2)CC1	L major viab 90.6
COc1ccc(-n2c(-c3ccccc3)nnc2-c2ccc(Cl)cc2)cc1	none
Cc1cccc(CN2CCN(CC(=O)NCCCN3CCN(c4ccc(F)cc4)CC3)C2=O)c1	L major viab 94.8
C[C@H](CO)N1C[C@H](C)[C@H](CN(C)S(=O)(=O)c2ccc(F)cc2)Oc2ncc(Br)cc2C1=O	none (no result: L major viab, Diaph inh CS, Redox H2O2 prof, Diaphorase act, G6PDH CS)
COc1ccc(Cl)cc1NC(=O)COC(=O)CNC(=O)c1ccc([N+](=O)[O-])c(C)c1	L major viab 56
O=C(NN=C1CCCC1)c1ccc(Cl)cc1	none (no result: L major viab, Diaph inh CS, Redox H2O2 prof, Diaphorase act, G6PDH CS)
O=c1c2c(n3cnnc3n1-c1ccccc1)-c1ccccc1CC21CCCC1	L major viab 66
CSCCC(NC(=O)c1ccccc1)C(=O)NCCc1ccc2c(c1)OCCO2 (stereo not given)	none (no result: L major viab, Diaph inh CS, Redox H2O2 prof, Diaphorase act, G6PDH CS)
